This excerpt belongs to a sample that is enriched for hits.
ABCB1 block: blocks JC-1 efflux by human ABCB1 transporter | P08183 | CCRF-Adr cells, flow cytometry | inhibition, % at 6.6 µM | 190,000 compounds, 0.067% hits; in the data active = inhibition above about 40%;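 also: 0% = vehicle and 100% = reference inhibitor; higher value means more JC-1 retained so stronger ABCB1 efflux block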
ABCG2 block: inhibitors of human ABCG2 transporter, ABCB1 counter-screen | Q9UNQ0 | 190,000 compounds, 0.1% hits | AID 1325 | inhibition, % at 6.6 µM | IgMXP3 cells, JC-1 efflux, flow cytometry;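 active = inhibition above 80%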;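 also: 0% = DMSO and 100% = nicardipine control wells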
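Times: 10 min at 25 °C | Test system: Two drug-resistant human cell lines, ABCG2 and ABCB1 | Quantity: 3 million cells/mL final, two lines in 1:1 ratio | Signal: Flow cytometry, 530 nm JC-1 signal | Dosing: Compound at 6.6 µM | Controls: Nicardipine and DMSO wells | Reagent: JC-1 as fluorescent efflux pump substrate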
PKD1 kinase inh: inhibitors of human PKD1 kinase | inhibition, % (concentration not given with the values) | AID 797 | Q15139 | PKD1 kinase fluorescence polarization assay | 200,000 compounds, 0.056% hits
GSH bead fluor: GSH bead compound fluorescence profile. 190,000 compounds, 0.25% hits. fluorescence (KMESF) at 10 µM. AID 1776. GSH beads flow cytometry, compound fluorescence 488/530 nm; hits give high values; in the data active = fluorescence above about 89;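 also: glutathione beads carrying GST-tagged Bcl family fusion proteins plus one bare bead set; values are compound well signal with DMSO vehicle wells as background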
Avidin bead fluor: compound fluoresces at 488/530 nm on avidin beads. compound fluorescence 488/530 nm, flow cytometry; hits give high values. fluorescence (KMESF) at 10 µM. 220,000 compounds, 0.38% hits; in the data active = fluorescence above about 47
L major viab: inhibitors of Leishmania major promastigote growth. 200,000 compounds, 9% hits. inhibition, % at 10 µM. AID 1063. Leishmania major promastigotes, resazurin fluorescence viability;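 also: promastigotes grown with compound for 44 hours at 28 °C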
An asterisk follows results filed as active; · = not tested or not shown. Rule as the data show it, unless noted: active = inhibition above about 50%; inactive = the rest.

SMILES	ABCB1 block	ABCG2 block	PKD1 kinase inh	GSH bead fluor	Avidin bead fluor	L major viab
CC1CCc2sc(C(=O)N/N=C/c3ccc(O)cc3)cc2C1 (centres undefined)	·	·	·	·	6	·
COc1cccc2sc(Nc3nnc(-c4ccccc4Cl)o3)nc12	-0.8	-2.8	-10.2	16	7	97.4*
COc1ccc(C(=O)C2CCCN(C3Cc4ccccc4C3)C2)cc1OC (centres undefined)	0.4	0.6	-4.9	12	10	92.8*
COc1ccc(/C(C)=N/Nc2ccc(C(=O)O)cc2)c(OC)c1	2.0	7.7	-10.9	5	11	52.9*
C=C(C)CNC(=S)N/N=C/C1=CCC2CC1C2(C)C (centres undefined)	0.4	2.9	-0.2	13	17	99.7*
Cc1ccc(Cn2cccc(NC(=O)NC3CCCCC3)c2=O)cc1	0.0	5.4	-6.5	35	13	85.8*
CC(=O)C1=C(C)NC(SCC(=O)c2ccc(Cl)cc2)=C(C#N)C1c1ccco1 (centres undefined)	2.9	46.3	18.0	26	30	83.4*
COC(=O)c1ccc(NC(=O)CSc2nccn2CCc2ccccc2)cc1	0.2	2.1	0.7	26	5	36.2
CC(C)(C)c1ccc(C(=O)c2c[nH]c(C(=O)NCCc3ccccn3)c2)cc1	0.4	1.2	-3.0	11	13	-4.2
CC1=C(C#N)C(c2ccc(O)cc2)C2=C(CCCC2=O)N1 (centres undefined)	-0.2	-0.4	-6.7	24	11	-3.8
OC(CNCc1cccc(Br)c1)c1ccccc1 (centres undefined)	0.3	0.7	-3.3	10	20	1.1
Cc1ccc(C(C)(C)C)c(OCCOCCN2CCCC2)c1	-0.3	1.5	-3.1	4	11	95.6*
CCn1c([N+](=O)[O-])nc2c1c(=O)[nH]c(=O)n2C	-0.3	0.1	-5.8	13	9	100.3*
NS(=O)(=O)c1cccc(NC(=O)COC(=O)CC2CC3CCC2C3)c1 (centres undefined)	0.3	1.3	7.0	15	10	-7.4
Cn1c2c(c(=O)n(C)c1=O)C(C(F)(F)F)(C(F)(F)F)N=C(CCC1CCCCC1)N2	1.2	12.2	-5.8	17	15	90.0*
Cc1ccc(NC(=O)C2=C(O)CCn3c2nc2ccccc23)cc1	0.1	0.6	-8.0	12	10	57.4*
Fc1ccc(N/N=C2/CC(c3ccccc3)Oc3ccccc32)c(F)c1 (centres undefined)	0.7	1.5	-3.3	7	14	71.5*
Cc1nn(Cc2ccc(Cl)cc2)c(C)c1NC(=O)CCCn1nc([N+](=O)[O-])c(Cl)c1C	11.6	37.0	-1.2	24	8	23.5
CCC1(C)Cc2ccccc2-c2nc3n(c(=O)c21)CC(C(=O)O)S3 (centres undefined)	1.1	1.4	-2.4	33	8	-2.4
O=c1c2ccccc2nnn1CSc1nnc(Nc2ccccc2)s1	0.1	0.2	-3.4	31	5	-8.9
O=C(Nc1ccc(Oc2ccc(C(=O)O)c(C(=O)O)c2)cc1)c1cccs1	-0.3	-0.4	-2.4	53	9	-3.9
O=C(O)/C=C/c1ccccc1Oc1ccccc1	0.4	0.6	-7.5	30	88*	-10.6
CCN(CC)CCNC(=O)c1ccccc1C(=O)c1ncc[nH]1	0.1	0.5	-2.9	19	107*	-4.9
COc1cccc(C2=CC(c3ccc(OC)c(OC)c3OC)n3nnnc3N2)c1 (centres undefined)	1.0	3.5	2.8	25	30	78.5*
O=S(=O)(c1ccc(Cl)cc1)N(CCCN1CCOCC1)Cc1cccs1	0.5	0.0	-0.6	14	8	68.4*
SMILES	ABCB1 block	ABCG2 block	PKD1 kinase inh	GSH bead fluor	Avidin bead fluor	L major viab
COc1ccc(C2=CC(=O)CC(c3ccc(OC)cc3)C2)cc1 (centres undefined)	1.9	19.6	5.5	10	11	6.0
O=C(CCl)c1ccc2c(c1)CCN2C(=O)C1CCCCC1	-1.5	-3.5	-7.1	10	13	100.4*
Cc1cc(C)cc(OCC(=O)Nc2ccccc2N2CCCCC2)c1	0.6	17.0	1.7	26	69*	-4.9
CCOC(=O)C1=C(C)N(c2ccc(C)c(C)c2)C(=O)/C1=C\c1ccco1	4.2	18.5	0.2	31	9	15.5
COc1ccc(C(=O)CN2Cc3ccccc3C2=N)cc1	·	·	·	·	8	·
CN(Cc1ccccc1)c1nc2c(c(=O)[nH]c(=O)n2C)n1CCSc1ncccn1	·	·	-0.3	·	·	-3.4
C/C(=N\NS(=O)(=O)c1cccc([N+](=O)[O-])c1)c1cccnc1	0.9	6.1	-4.0	14	8	-9.5
COc1ccc(-c2nnn(CC(=O)N(Cc3ccc(F)cc3)C(C(=O)NC3CCCC3)c3ccc(F)cc3)n2)cc1 (centres undefined)	·	·	-1.0	·	·	3.5
CCn1c(-c2ccccc2)c(C(=O)CCl)c2ccccc21	0.1	11.5	4.0	12	11	98.7*
O=C(NCCC1=CCCCC1)C(=O)NCC(c1ccco1)N1CCN(c2ccccc2F)CC1 (centres undefined)	8.2	28.1	-0.9	4	11	74.2*
COc1ccc(NC(=S)N2CCC(N(C)CC3CCCO3)CC2)cc1 (centres undefined)	-0.4	-3.7	8.4	21	13	93.4*
Cc1nc2cc(NCc3ccccc3O)ccc2n1Cc1ccccc1	2.2	5.5	3.4	9	6	-3.8
COc1cccc2sc(NN)nc12	-1.2	-1.9	-6.8	20	7	60.0*
CC(=O)N=c1sc2cc(C)ccc2n1C	3.0	44.3	-6.2	12	8	0.5
CC(=O)C1=C(C)NC(SCC(=O)c2ccccc2)=C(C#N)C1c1ccco1 (centres undefined)	4.3	79.8	13.3	26	29	7.8
CCc1nccn1-c1cc(C(C)(C)C)nc2c(-c3ccc(Cl)cc3)cnn12	-0.3	0.5	-2.8	17	16	6.7
OC(CNCc1ccc(-c2ccccc2)cc1)c1ccccc1 (centres undefined)	3.1	6.3	-5.6	20	8	99.1*
CCCOC(=O)c1c(-c2ccc(C)cc2C)csc1NC(=O)C1C2CCC(O2)C1C(=O)O (centres undefined)	-1.1	-5.0	1.7	6	2	-3.1
Cc1cccn2c(CN(C)CCC3CCCCO3)c(C(=O)N3CCCCC3)nc12 (centres undefined)	-0.1	-0.9	1.1	10	2	7.9
COc1ccccc1CNC(=O)C(=O)NCC(c1ccco1)N1CCOCC1 (centres undefined)	1.3	1.3	-5.6	28	15	0.6
O=C(CNc1cc(S(=O)(=O)N2CCCC2)ccc1OCC(F)(F)F)Nc1ccc(SC(F)F)cc1	0.6	16.1	-7.9	12	11	1.0
O=C(COc1ccc(Cl)cc1)NCc1nnc(SCC(=O)Nc2ccccc2F)o1	-0.1	7.1	-7.3	19	9	6.2
CC/C(C)=N/Nc1nc2c(c(=O)[nH]c(=O)n2C)n1CCc1ccccc1	0.6	3.5	2.8	9	9	23.4
CC(=O)N(c1ccc2oc(=O)sc2c1)S(=O)(=O)c1ccccc1	1.2	21.5	0.6	25	11	-2.5
O=C(N1CCOCC1)N1CCN(CC(O)COc2ccc3ccccc3c2)CC1 (centres undefined)	0.1	-0.5	-10.6	30	9	-0.1
COc1cccc(OC)c1C(=O)N=c1sc2cc(S(C)(=O)=O)ccc2n1C	0.9	10.6	-5.0	10	13	-4.5
Cc1ccc(-n2cc(CN(C)Cc3nccn3C)c(-c3ccc(F)cc3)n2)cc1	3.0	5.1	-1.1	10	10	79.5*
